In ChEMBL document CHEMBL2062435, “Synthesis and in vitro antibacterial activity of gemifloxacin derivatives containing a substituted benzyloxime moiety” (2012):

The compounds below were run on Klebsiella pneumoniae (assay: Antimicrobial activity against Klebsiella pneumoniae 10-2 after 18-24 hrs by two-fold serial dilution method).
Format: functional
Outline: (§1)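 Agar-medium twofold serial dilution against Gram-positive and Gram-negative strains; MIC taken as the lowest compound concentration giving complete inhibition of bacterial growth after incubation at 35 °C for 18-24 h.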
In the case of `COc1cccc(OC)c1CO/N=C1\CN(c2nc3c(cc2F)c(=O)c(C(=O)O)cn3C2CC2)CC1CN.CS(=O)(=O)O` (racemic), the MIC is reported as > 128 µg/mL.

The compounds below were run on Enterococcus faecalis (assay: Antimicrobial activity against Enterococcus faecalis 10-6 after 18-24 hrs by two-fold serial dilution method).
Format: functional
Outline: as §1
For `COc1cccc(OC)c1CO/N=C1\CN(c2nc3c(cc2F)c(=O)c(C(=O)O)cn3C2CC2)CC1CN.CS(=O)(=O)O` (racemic), the MIC was 2 µg/mL.

These compounds were tested on Klebsiella pneumoniae (assay: Antimicrobial activity against Klebsiella pneumoniae 10-3 after 18-24 hrs by two-fold serial dilution method).
Format: functional
Outline: as §1
With `COc1cccc(OC)c1CO/N=C1\CN(c2nc3c(cc2F)c(=O)c(C(=O)O)cn3C2CC2)CC1CN.CS(=O)(=O)O` (racemic) the MIC was 8 µg/mL.

These compounds were tested on Pseudomonas aeruginosa (assay: Antimicrobial activity against extended spectrum beta-lactamases-producing Pseudomonas aeruginosa 10-15 after 18-24 hrs by two-fold serial dilution method).
Format: functional
Outline: as §1
Work on `COc1cccc(OC)c1CO/N=C1\CN(c2nc3c(cc2F)c(=O)c(C(=O)O)cn3C2CC2)CC1CN.CS(=O)(=O)O` (racemic) yielded an MIC of 4 µg/mL.

These compounds were tested on Staphylococcus aureus (assay: Antimicrobial activity against extended spectrum beta-lactamases-producing methicillin-resistant Staphylococcus aureus 10-15 after 18-24 hrs by two-fold serial dilution method).
Format: functional
Outline: (§2)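 Agar twofold serial dilution MIC against clinical isolates. MIC was taken as the lowest concentration giving complete inhibition of bacterial growth after incubation at 35 °C for 18-24 h.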
Work on `COc1cccc(OC)c1CO/N=C1\CN(c2nc3c(cc2F)c(=O)c(C(=O)O)cn3C2CC2)CC1CN.CS(=O)(=O)O` (racemic) yielded an MIC of 0.5 µg/mL.

Each compound was assayed on Staphylococcus epidermidis (assay: Antimicrobial activity against extended spectrum beta-lactamases-producing methicillin-resistant Staphylococcus epidermidis 10-13 after 18-24 hrs by two-fold serial dilution method).
Format: functional
Outline: as §2
For `COc1cccc(OC)c1CO/N=C1\CN(c2nc3c(cc2F)c(=O)c(C(=O)O)cn3C2CC2)CC1CN.CS(=O)(=O)O` (racemic), the MIC was 0.25 µg/mL.

These compounds were tested on Enterococcus faecalis (assay: Antimicrobial activity against Enterococcus faecalis 10-7 after 18-24 hrs by two-fold serial dilution method).
Format: functional
Outline: as §1
In the case of `COc1cccc(OC)c1CO/N=C1\CN(c2nc3c(cc2F)c(=O)c(C(=O)O)cn3C2CC2)CC1CN.CS(=O)(=O)O` (racemic), the MIC is reported as 1 µg/mL.

What follows are compounds tested on Pseudomonas aeruginosa (assay: Antimicrobial activity against extended spectrum beta-lactamases-producing Pseudomonas aeruginosa 10-5 after 18-24 hrs by two-fold serial dilution method).
Format: functional
Outline: as §1
`COc1cccc(OC)c1CO/N=C1\CN(c2nc3c(cc2F)c(=O)c(C(=O)O)cn3C2CC2)CC1CN.CS(=O)(=O)O` (racemic) was tested, and the MIC was 4 µg/mL.

What follows are compounds tested on Staphylococcus epidermidis (assay: Antimicrobial activity against extended spectrum beta-lactamases-producing methicillin-sensitive Staphylococcus epidermidis 10-13 after 18-24 hrs by two-fold serial dilution method).
Format: functional
Outline: as §1
Work on `COc1cccc(OC)c1CO/N=C1\CN(c2nc3c(cc2F)c(=O)c(C(=O)O)cn3C2CC2)CC1CN.CS(=O)(=O)O` (racemic) yielded an MIC of 2 µg/mL.

What follows are compounds tested on Staphylococcus aureus (assay: Antimicrobial activity against extended spectrum beta-lactamases-producing methicillin-sensitive Staphylococcus aureus 10-13 after 18-24 hrs by two-fold serial dilution method).
Format: functional
Outline: as §1
`COc1cccc(OC)c1CO/N=C1\CN(c2nc3c(cc2F)c(=O)c(C(=O)O)cn3C2CC2)CC1CN.CS(=O)(=O)O` (racemic) showed an MIC of 0.125 µg/mL.

Each compound was assayed on Staphylococcus epidermidis (assay: Antimicrobial activity against extended spectrum beta-lactamases-producing methicillin-sensitive Staphylococcus epidermidis 10-15 after 18-24 hrs by two-fold serial dilution method).
Format: functional
Outline: as §1
With `COc1cccc(OC)c1CO/N=C1\CN(c2nc3c(cc2F)c(=O)c(C(=O)O)cn3C2CC2)CC1CN.CS(=O)(=O)O` (racemic) the MIC was 0.5 µg/mL.

These compounds were tested on Klebsiella pneumoniae (assay: Antimicrobial activity against extended spectrum beta-lactamases-producing Klebsiella pneumoniae 10-2 after 18-24 hrs by two-fold serial dilution method).
Format: functional
Outline: as §1
With `COc1cccc(OC)c1CO/N=C1\CN(c2nc3c(cc2F)c(=O)c(C(=O)O)cn3C2CC2)CC1CN.CS(=O)(=O)O` (racemic) the MIC was 64 µg/mL.

What follows are compounds tested on Klebsiella pneumoniae (assay: Antimicrobial activity against Klebsiella pneumoniae 10-4 after 18-24 hrs by two-fold serial dilution method).
Format: functional
Outline: as §1
`COc1cccc(OC)c1CO/N=C1\CN(c2nc3c(cc2F)c(=O)c(C(=O)O)cn3C2CC2)CC1CN.CS(=O)(=O)O` (racemic) was tested, and the MIC was > 128 µg/mL.

These compounds were tested on Pseudomonas aeruginosa (assay: Antimicrobial activity against Pseudomonas aeruginosa 10-12 after 18-24 hrs by two-fold serial dilution method).
Format: functional
Outline: as §1
With `COc1cccc(OC)c1CO/N=C1\CN(c2nc3c(cc2F)c(=O)c(C(=O)O)cn3C2CC2)CC1CN.CS(=O)(=O)O` (racemic) the MIC was 4 µg/mL.

What follows are compounds tested on Escherichia coli (assay: Antimicrobial activity against Escherichia coli 10-3 after 18-24 hrs by two-fold serial dilution method).
Format: functional
Outline: as §1
Work on `COc1cccc(OC)c1CO/N=C1\CN(c2nc3c(cc2F)c(=O)c(C(=O)O)cn3C2CC2)CC1CN.CS(=O)(=O)O` (racemic) yielded an MIC of 8 µg/mL.

These compounds were tested on Klebsiella pneumoniae (assay: Antimicrobial activity against extended spectrum beta-lactamases-producing Klebsiella pneumoniae 10-1 after 18-24 hrs by two-fold serial dilution method).
Format: functional
Outline: as §1
`COc1cccc(OC)c1CO/N=C1\CN(c2nc3c(cc2F)c(=O)c(C(=O)O)cn3C2CC2)CC1CN.CS(=O)(=O)O` (racemic) was tested, and the MIC was 64 µg/mL.

These compounds were tested on Streptococcus pneumoniae (assay: Antimicrobial activity against extended spectrum beta-lactamases-producing Streptococcus pneumoniae 10-4 after 18-24 hrs by two-fold serial dilution method).
Format: functional
Outline: as §1
For `COc1cccc(OC)c1CO/N=C1\CN(c2nc3c(cc2F)c(=O)c(C(=O)O)cn3C2CC2)CC1CN.CS(=O)(=O)O` (racemic), the MIC was 0.25 µg/mL.

Each compound was assayed on Escherichia coli (assay: Antimicrobial activity against Escherichia coli 10-1 after 18-24 hrs by two-fold serial dilution method).
Format: functional
Outline: as §1
In the case of `COc1cccc(OC)c1CO/N=C1\CN(c2nc3c(cc2F)c(=O)c(C(=O)O)cn3C2CC2)CC1CN.CS(=O)(=O)O` (racemic), the MIC is reported as > 128 µg/mL.
